Measurements: ChEMBL document CHEMBL3526049 (Drug Metab Dispos, 2012)

How the values were obtained:
[1] = Drug excretion in bile duct-cannulated BCRP knockout Sprague-Dawley rat bile at 1 mg/kg, iv up to 24 hrs; assay type: ADME, organism-based; parameters: dose 1 mg/kg, route intravenous; conditions: read-out: Drug excretion
Method in brief: (§1)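 Male Sprague-Dawley rats with bile-duct and femoral cannulation, housed in metabolism cages. Given an IV bolus of 1 mg/kg in 2 ml/kg 50% Cremophor EL in ethanol. Urine, bile and feces collected in toto 0–24 h, with cage wash at 24 h. Amounts quantified by LC-MS/MS and expressed as % of dose; n=6–12.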

Kidney = assay: Drug uptake in BCRP knockout Sprague-Dawley rat kidney at 1 mg/kg, iv; assay type: ADME, organism-based; parameters: dose 1 mg/kg, route intravenous; conditions: in vivo
[2] = Volume of distribution at steady state in MDR1A knockout Sprague-Dawley rat at 1 mg/kg, iv by LC-MS/MS analysis; assay type: ADME, organism-based; parameters: dose 1 mg/kg, route intravenous; conditions: in vivo, read-out: Vdss
Method in brief: (§2)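 Male Sprague-Dawley rats (knockout or wild type matched for age and weight), femoral artery and vein cannulated, at least 2 days recovery. Crossover design: IV bolus 1 mg/kg on day 0 (saline with 0.2 M equivalents HCl), oral gavage 10 mg/kg on day 3 (water with 0.2 M equivalents HCl). Arterial plasma sampled to 24 h (Mdr1a oral arm to 4 h). Analysed by LC-MS/MS and noncompartmental analysis.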

[3] = Drug excretion in bile duct-cannulated BCRP knockout Sprague-Dawley rat urine at 1 mg/kg, iv up to 24 hrs; assay type: ADME, organism-based; parameters: dose 1 mg/kg, route intravenous; conditions: read-out: Drug excretion; method in brief: as §1
[4] = Cmax in MDR1A knockout Sprague-Dawley rat at 5 mg/kg, po by LC-MS/MS analysis; assay type: ADME, organism-based; parameters: dose 5 mg/kg, route oral; conditions: in vivo
Method in brief: (§3)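 Male Sprague-Dawley rats (knockouts age- and weight-matched to wild type), femoral-artery and vein cannulated, recovered ≥2 days. IV/oral crossover: 1 mg/kg IV bolus on day 0, then after a 3-day washout 5 mg/kg oral gavage in 10 ml/kg 50% Cremophor EL in ethanol. Arterial plasma 0–24 h, protein-precipitated, LC-MS/MS (positive ion, 1–5000 ng/ml). Noncompartmental analysis; n=5–9.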

[5] = Oral bioavailability in MRP2 knockout Sprague-Dawley rat at 5 mg/kg by LC-MS/MS analysis; assay type: ADME, organism-based; conditions: in vivo; method in brief: as §3
[6] = Half life in wild-type Sprague-Dawley rat at 1 mg/kg, iv by LC-MS/MS analysis; assay type: ADME, organism-based; parameters: dose 1 mg/kg, route intravenous; conditions: in vivo; method in brief: as §2
[7] = Oral bioavailability in BCRP knockout Sprague-Dawley rat at 5 mg/kg by LC-MS/MS analysis; assay type: ADME, organism-based; conditions: in vivo; method in brief: as §3
[8] = Drug excretion in bile duct-cannulated MDR1A knockout Sprague-Dawley rat bile at 1 mg/kg, iv up to 24 hrs; assay type: ADME, organism-based; parameters: dose 1 mg/kg, route intravenous; conditions: read-out: Drug excretion
Method in brief: (§4)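 Male Sprague-Dawley Mdr1a knockout rats with bile duct and femoral cannulas, housed in metabolism cages. […] Urine, bile and feces were collected in total over 0–24 h, and cage wash was taken at 24 h.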

[9] = Drug excretion in bile duct-cannulated MRP2 knockout Sprague-Dawley rat urine at 1 mg/kg, iv up to 24 hrs; assay type: ADME, organism-based; parameters: dose 1 mg/kg, route intravenous; conditions: read-out: Drug excretion; method in brief: as §1
[10] = Drug excretion in bile duct-cannulated MDR1A knockout Sprague-Dawley rat urine at 1 mg/kg, iv up to 24 hrs; assay type: ADME, organism-based; parameters: dose 1 mg/kg, route intravenous; conditions: read-out: Drug excretion; method in brief: as §4
Brain [11] = assay: Drug uptake in MDR1A knockout Sprague-Dawley rat brain at 1 mg/kg, iv; assay type: ADME, organism-based; parameters: dose 1 mg/kg, route intravenous; conditions: in vivo
[12] = Drug excretion in bile duct-cannulated wild-type Sprague-Dawley rat bile at 1 mg/kg, iv up to 24 hrs; assay type: ADME, organism-based; parameters: dose 1 mg/kg, route intravenous; conditions: read-out: Drug excretion; method in brief: as §1
Brain [13] = assay: Drug uptake in BCRP knockout Sprague-Dawley rat brain at 1 mg/kg, iv; assay type: ADME, organism-based; parameters: dose 1 mg/kg, route intravenous; conditions: in vivo
[14] = Drug excretion in bile duct-cannulated MRP2 knockout Sprague-Dawley rat bile at 1 mg/kg, iv up to 24 hrs; assay type: ADME, organism-based; parameters: dose 1 mg/kg, route intravenous; conditions: read-out: Drug excretion; method in brief: as §1
[15] = Half life in MRP2 knockout Sprague-Dawley rat at 5 mg/kg, po by LC-MS/MS analysis; assay type: ADME, organism-based; parameters: dose 5 mg/kg, route oral; conditions: in vivo; method in brief: as §3
[16] = Tmax in BCRP knockout Sprague-Dawley rat at 5 mg/kg, po by LC-MS/MS analysis; assay type: ADME, organism-based; parameters: dose 5 mg/kg, route oral; conditions: in vivo; method in brief: as §3
[17] = Drug excretion in bile duct-cannulated MRP2 knockout Sprague-Dawley rat feces at 1 mg/kg, iv up to 24 hrs; assay type: ADME, organism-based; parameters: dose 1 mg/kg, route intravenous; conditions: faeces, read-out: Drug excretion; method in brief: as §1
[18] = Cmax in wild-type Sprague-Dawley rat at 5 mg/kg, po by LC-MS/MS analysis; assay type: ADME, organism-based; parameters: dose 5 mg/kg, route oral; conditions: in vivo; method in brief: as §3
[19] = AUC (infinity) in BCRP knockout Sprague-Dawley rat at 5 mg/kg, po by LC-MS/MS analysis; assay type: ADME, organism-based; parameters: time infinity, dose 5 mg/kg, route oral; conditions: plasma; method in brief: as §3
[20] = Cmax in BCRP knockout Sprague-Dawley rat at 5 mg/kg, po by LC-MS/MS analysis; assay type: ADME, organism-based; parameters: dose 5 mg/kg, route oral; conditions: in vivo; method in brief: as §3
[21] = AUC (infinity) in BCRP knockout Sprague-Dawley rat at 1 mg/kg, iv by LC-MS/MS analysis; assay type: ADME, organism-based; parameters: time infinity, dose 1 mg/kg, route intravenous; conditions: plasma
[22] = Clearance in wild-type Sprague-Dawley rat at 1 mg/kg, iv by LC-MS/MS analysis; conditions: in vivo
Rattus norvegicus = assay: Clearance in MRP2 knockout Sprague-Dawley rat at 1 mg/kg, iv by LC-MS/MS analysis; conditions: in vivo
[23] = Half life in MDR1A knockout Sprague-Dawley rat at 1 mg/kg, iv by LC-MS/MS analysis; assay type: ADME, organism-based; parameters: dose 1 mg/kg, route intravenous; conditions: in vivo; method in brief: as §2
[24] = Half life in MDR1A knockout Sprague-Dawley rat at 5 mg/kg, po by LC-MS/MS analysis; assay type: ADME, organism-based; parameters: dose 5 mg/kg, route oral; conditions: in vivo; method in brief: as §3

dose excreted at 24 h [1]: 0.1%
Drug uptake (Kidney): Active
Vd [2]: 38.1 L/kg
dose excreted at 24 h [3]: 2%
Cmax [4]: 145 ng/mL
bioavailability [5]: 27%
half-life [6]: 432 min
bioavailability [7]: 13%
dose excreted at 24 h [8]: 0%
dose excreted at 24 h [9]: 4.5%
dose excreted at 24 h [10]: 0.14%
Drug uptake (Brain [11]): Active
dose excreted at 24 h [12]: 0.5%
Drug uptake (Brain [13]): Active
dose excreted at 24 h [14]: 0.2%
half-life [15]: 564 min
Tmax [16]: 54 min
dose excreted at 24 h [17]: 2.8%
Cmax [18]: 30 ng/mL
AUC(0-inf) [19]: 113 ng·h/mL
Cmax [20]: 40 ng/mL
AUC(0-inf) [21]: 171 ng·h/mL
clearance [22]: 112 mL/min/kg
CL (Rattus norvegicus): 9.1 L/h/kg
half-life [23]: 732 min
half-life [24]: 600 min
SMILES: CC(=O)O[C@H]1C(=O)[C@@]2(C)[C@H]([C@H](OC(=O)c3ccccc3)[C@]3(O)C[C@H](OC(=O)[C@H](O)[C@@H](NC(=O)c4ccccc4)c4ccccc4)C(C)=C1C3(C)C)[C@]1(OC(C)=O)CO[C@@H]1C[C@@H]2O [PACLITAXEL]
